Results reported in ChEMBL document CHEMBL1153726, “Synthesis and anticancer activity of sclerophytin-inspired hydroisobenzofurans” (Bioorg Med Chem Lett, 2009).

Tests used:
DU-145 = test: Growth inhibition of human DU145 cells at 1 nM after 96 hrs by MTT assay; type: functional; design: scale not given: the % may be the effect or the level left
ACHN [1] = test: Growth inhibition of human ACHN cells at 1 uM after 96 hrs by MTT assay; type: functional; design: scale not given: the % may be the effect or the level left
A498 [2] = test: Growth inhibition of human A498 cells at 10 uM after 96 hrs by MTT assay; type: functional; design: scale not given: the % may be the effect or the level left
[3] = Growth inhibition of human Hs 578T cells after 96 hrs by MTT assay; type: functional
Method in brief: (§1)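 Run in the NCI 60 human tumour cell line panel as a five-dose assay. GI50 and LC50 were reported for each cell line.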

MOLT-4 = test: Growth inhibition of human MOLT4 cells after 96 hrs by MTT assay; type: functional; settings: MOLT-4, 96 h; method in brief: as §1
SF-539 = test: Growth inhibition of human SF539 cells at 1 nM after 96 hrs by MTT assay; type: functional; design: scale not given: the % may be the effect or the level left
LOX IMVI [4] = test: Growth inhibition of human LOXIMVI cells at 100 nM after 96 hrs by MTT assay; type: functional; design: scale not given: the % may be the effect or the level left
SK-MEL-28 [5] = test: Growth inhibition of human SK-MEL-28 cells after 96 hrs by MTT assay; type: functional; settings: SK-MEL-28, 96 h
Method in brief: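 Tested in the NCI 60-cell-line panel in five-dose format; GI50 and LC50 values reported for each cell line.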

SK-MEL-28 [6] = test: Growth inhibition of human SK-MEL-28 cells at 10 uM after 96 hrs by MTT assay; type: functional; design: scale not given: the % may be the effect or the level left
ACHN [7] = test: Growth inhibition of human ACHN cells at 10 uM after 96 hrs by MTT assay; type: functional; design: scale not given: the % may be the effect or the level left
UO-31 [8] = test: Growth inhibition of human UO31 cells at 10 nM after 96 hrs by MTT assay; type: functional; design: scale not given: the % may be the effect or the level left
U-251 [9] = test: Growth inhibition of human U251 cells at 10 nM after 96 hrs by MTT assay; type: functional; design: scale not given: the % may be the effect or the level left
OVCAR-5 = test: Growth inhibition of human OVCAR5 cells at 10 uM after 96 hrs by MTT assay; type: functional; design: scale not given: the % may be the effect or the level left
UO-31 [10] = test: Growth inhibition of human UO31 cells at 1 nM after 96 hrs by MTT assay; type: functional; design: scale not given: the % may be the effect or the level left
MDA-MB-231 = test: Growth inhibition of human MDA-MB-231 cells at 1 uM after 96 hrs by MTT assay; type: functional; design: scale not given: the % may be the effect or the level left
SNB-19 [11] = test: Growth inhibition of human SNB19 cells at 10 uM after 96 hrs by MTT assay; type: functional; design: scale not given: the % may be the effect or the level left
HCC 2998 = test: Growth inhibition of human HCC2998 cells at 1 nM after 96 hrs by MTT assay; type: functional; design: scale not given: the % may be the effect or the level left
LOX IMVI [12] = test: Growth inhibition of human LOXIMVI cells at 1 uM after 96 hrs by MTT assay; type: functional; design: scale not given: the % may be the effect or the level left
U-251 [13] = test: Growth inhibition of human U251 cells at 10 uM after 96 hrs by MTT assay; type: functional; design: scale not given: the % may be the effect or the level left
[14] = Antitumor activity against human KB3 cells after 96 hrs by MTT assay; type: functional, cell-based; settings: KB3, 96 h
Method in brief: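 Human KB-3 carcinoma cells exposed to increasing compound concentrations; viability read by MTT colorimetric assay after 96 h. Values are means of triplicate assays, expressed relative to untreated controls.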

HT-29 = test: Growth inhibition of human HT-29 cells at 1 nM after 96 hrs by MTT assay; type: functional; design: scale not given: the % may be the effect or the level left
UO-31 [15] = test: Growth inhibition of human UO31 cells at 1 uM after 96 hrs by MTT assay; type: functional; design: scale not given: the % may be the effect or the level left
HOP-62 = test: Growth inhibition of human HOP62 cells at 100 nM after 96 hrs by MTT assay; type: functional; design: scale not given: the % may be the effect or the level left
ACHN [16] = test: Growth inhibition of human ACHN cells at 100 nM after 96 hrs by MTT assay; type: functional; design: scale not given: the % may be the effect or the level left
COLO 205 [17] = test: Growth inhibition of human COLO205 cells at 1 uM after 96 hrs by MTT assay; type: functional; design: scale not given: the % may be the effect or the level left
A498 [18] = test: Growth inhibition of human A498 cells at 100 nM after 96 hrs by MTT assay; type: functional; design: scale not given: the % may be the effect or the level left
NCI/ADR-RES = test: Growth inhibition of human NCI/ADR-RES cells at 100 nM after 96 hrs by MTT assay; type: functional; design: scale not given: the % may be the effect or the level left
MCF7 [19] = test: Growth inhibition of human MCF7 cells at 10 nM after 96 hrs by MTT assay; type: functional; design: scale not given: the % may be the effect or the level left
CAKI-1 = test: Growth inhibition of human Caki1 cells at 1 uM after 96 hrs by MTT assay; type: functional; design: scale not given: the % may be the effect or the level left
MCF7 [20] = test: Growth inhibition of human MCF7 cells at 1 nM after 96 hrs by MTT assay; type: functional; design: scale not given: the % may be the effect or the level left
SF-268 = test: Growth inhibition of human SF268 cells at 10 nM after 96 hrs by MTT assay; type: functional; design: scale not given: the % may be the effect or the level left
Malme-3M = test: Growth inhibition of human MALME-3M cells at 100 nM after 96 hrs by MTT assay; type: functional; design: scale not given: the % may be the effect or the level left
UO-31 [21] = test: Growth inhibition of human UO31 cells at 10 uM after 96 hrs by MTT assay; type: functional; design: scale not given: the % may be the effect or the level left
SNB-19 [22] = test: Growth inhibition of human SNB19 cells at 1 nM after 96 hrs by MTT assay; type: functional; design: scale not given: the % may be the effect or the level left
RXF 393 = test: Growth inhibition of human RXF393 cells at 1 uM after 96 hrs by MTT assay; type: functional; design: scale not given: the % may be the effect or the level left
COLO 205 [23] = test: Growth inhibition of human COLO205 cells after 96 hrs by MTT assay; type: functional; settings: COLO 205, 96 h
A549 = test: Growth inhibition of human A549 cells after 96 hrs by MTT assay; type: functional; settings: A549, 96 h
NCI-H460 = test: Growth inhibition of human NCI-H460 cells at 100 nM after 96 hrs by MTT assay; type: functional; design: scale not given: the % may be the effect or the level left
SW-620 = test: Growth inhibition of human SW620 cells at 10 uM after 96 hrs by MTT assay; type: functional; design: scale not given: the % may be the effect or the level left
MDA-MB-468 = test: Growth inhibition of human MDA-MB-468 cells at 10 nM after 96 hrs by MTT assay; type: functional; design: scale not given: the % may be the effect or the level left
HCT-116 = test: Growth inhibition of human HCT116 cells after 96 hrs by MTT assay; type: functional; settings: HCT-116, 96 h; method in brief: as §1
[24] = read-out: LC50 (the source's name)
[25] = read-out: Log10GI50 (converted)
[26] = read-out: Log10LC50 (converted)

C=C(C)[C@H]1CC=C(C)C2=CO[C@@H](c3ccccc3F)[C@@H]21
Activity (DU-145): 88% | Activity (ACHN [1]): 39% | Activity (A498 [2]): 104.48% | GI50 ([3]; read-out: GI50): 2.72 µM | CC50 [3, 24]: > 100 µM | GI50 [3, 25]: 2.69 µM | CC50 [3, 26]: > 100 µM | TGI ([3]; read-out: Log10TGI (converted)): 24.5 µM | TGI ([3]; read-out: TGI): 24.8 µM | GI50 (MOLT-4; read-out: GI50): 2.12 µM | CC50 (MOLT-4; [24]): 56.2 µM | GI50 (MOLT-4; [25]): 2.14 µM | CC50 (MOLT-4; [26]): 56.2 µM | TGI (MOLT-4; read-out: Log10TGI (converted)): 7.08 µM | TGI (MOLT-4; read-out: TGI): 7.03 µM | Activity (SF-539): 91% | Activity (LOX IMVI [4]): 79% | GI50 (SK-MEL-28 [5]; read-out: GI50): 10.5 µM | CC50 (SK-MEL-28 [5]; [24]): 47.1 µM | GI50 (SK-MEL-28 [5]; [25]): 10.5 µM | CC50 (SK-MEL-28 [5]; [26]): 46.8 µM | TGI (SK-MEL-28 [5]; read-out: Log10TGI (converted)): 22.4 µM | TGI (SK-MEL-28 [5]; read-out: TGI): 22.2 µM | Activity (SK-MEL-28 [6]): 110.2% | Activity (ACHN [7]): 93.56% | Activity (UO-31 [8]): 83% | Activity (U-251 [9]): 94% | Activity (OVCAR-5): 100.16% | Activity (UO-31 [10]): 89% | Activity (MDA-MB-231): 43% | Activity (SNB-19 [11]): 82.9% | Activity (HCC 2998): 86% | Activity (LOX IMVI [12]): 33% | Activity (U-251 [13]): 97.35% | IC50 [14]: 1 µM | Activity (HT-29): 98% | Activity (UO-31 [15]): 42% | Activity (HOP-62): 98% | Activity (ACHN [16]): 97% | Activity (COLO 205 [17]): 50% | Activity (A498 [18]): 88% | Activity (NCI/ADR-RES): 82% | Activity (MCF7 [19]): 103% | Activity (CAKI-1): 37% | Activity (MCF7 [20]): 93% | Activity (SF-268): 94% | Activity (Malme-3M): 74% | Activity (UO-31 [21]): 78.96% | Activity (SNB-19 [22]): 94% | Activity (RXF 393): 44% | GI50 (COLO 205 [23]; read-out: GI50): 9.77 µM | CC50 (COLO 205 [23]; [24]): 46.3 µM | GI50 (COLO 205 [23]; [25]): 9.77 µM | CC50 (COLO 205 [23]; [26]): 46.8 µM | TGI (COLO 205 [23]; read-out: Log10TGI (converted)): 21.4 µM | TGI (COLO 205 [23]; read-out: TGI): 21.5 µM | GI50 (A549; read-out: GI50): 6.17 µM | CC50 (A549; [24]): > 100 µM | GI50 (A549; [25]): 6.17 µM | CC50 (A549; [26]): > 100 µM | TGI (A549; read-out: Log10TGI (converted)): 30.2 µM | TGI (A549; read-out: TGI): 30.1 µM | Activity (NCI-H460): 82% | Activity (SW-620): 101.12% | Activity (MDA-MB-468): 79% | GI50 (HCT-116; read-out: GI50): 3 µM | CC50 (HCT-116; [24]): 36.9 µM | GI50 (HCT-116; [25]): 3.02 µM | CC50 (HCT-116; [26]): 37.2 µM | TGI (HCT-116; read-out: Log10TGI (converted)): 13.5 µM | TGI (HCT-116; read-out: TGI): 13.6 µM
